Assay outcomes (PubChem BioAssay)
RBBP9 inhibitor – human RBBP9 hydrolase inhibition. O75884. recombinant RBBP9, FP-Rh probe fluorescence polarization. inhibition, % at 7.94 µM. 220,000 compounds, 0.2% hits. AID 1515;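 active means inhibition above the campaign mean of all tested compounds plus 3 SD, cut at about 14% in these data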;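 further: plate controls were DMSO wells with RBBP9 for no effect and wells lacking RBBP9 protein for full effect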
Target sequence (O75884 whole entry, looked up): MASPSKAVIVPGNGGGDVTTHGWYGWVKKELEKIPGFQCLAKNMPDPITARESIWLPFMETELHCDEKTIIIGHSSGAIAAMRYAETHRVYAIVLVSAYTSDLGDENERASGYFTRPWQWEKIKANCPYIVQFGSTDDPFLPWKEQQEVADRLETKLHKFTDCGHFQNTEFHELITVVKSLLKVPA
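Test system: recombinant human RBBP9; Timing: 30 min then 45 min, 25 °C; Detection: fluorescence polarization; Control set: RBBP9 with DMSO as uninhibited control, no-protein wells as full inhibition; Compound dosing: one concentration, 7.94 µM nominal, 0.794% DMSO; Probe or stimulus: FP-Rh activity-based probe, 375 nM before mixing.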
PREPL inhibitor – inhibits the human prolyl oligopeptidase-like enzyme | Q4J6C6 | recombinant PREPL, fluorescence polarization activity-based probe | inhibition, % at 5.96 µM | 320,000 compounds, 0.68% hits; in the data active means inhibition above about 43%;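 further: 0% = enzyme with DMSO and 100% = wells lacking enzyme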
UBC9 SUMO inh – blocks human SUMOylation mediated by UBC9. 290,000 compounds, 0.36% hits. inhibition, % at 35 µM. AID 2006. HTRF SUMOylation assay, SAE1/SAE2 + UBC9, in vitro. P63279; in the data active means inhibition above about 50%, passing the limit was not always enough; inconclusive means no clear call, values can overlap the other calls
Target sequence (P63279 whole entry, looked up): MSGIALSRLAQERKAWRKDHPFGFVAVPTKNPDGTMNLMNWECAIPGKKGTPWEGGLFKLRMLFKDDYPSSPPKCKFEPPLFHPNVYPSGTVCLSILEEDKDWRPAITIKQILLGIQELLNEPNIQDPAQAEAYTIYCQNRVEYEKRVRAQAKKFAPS
Rin1-Abl PPI inh – inhibitors of human Rin1-Abl protein interaction | 360,000 compounds, 0.4% hits | AID 588664 | TR-FRET Rin1/Abl binding, biochemical | P00519+Q13671 | inhibition, % at 7.35 µM; in the data active means inhibition above about 5%, passing the limit was not always enough
ALR inh – human ALR oxidase inhibition via reduced H2O2; 290,000 compounds, 3.8% hits; inhibition, % (concentration not given with the values); AID 485317; P55789; purified ALR, DTT oxidation, H2O2 HRP-luminol luminescence;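 active means mean replicate inhibition above about 79%, with every replicate also reaching it, limit read from the data; inconclusive means only one of the two criteria met; inactive means mean below limit and not every replicate reaching it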
UBC13 polyUb – blocks human UBC13 polyubiquitin chain formation; TR-FRET; 330,000 compounds, 0.47% hits; inhibition, % at 20 µM; P61088; in the data active means inhibition above about 45%, passing the limit was not always enough; inconclusive means no clear call, values can overlap the other calls
Target sequence (P61088 whole entry, looked up): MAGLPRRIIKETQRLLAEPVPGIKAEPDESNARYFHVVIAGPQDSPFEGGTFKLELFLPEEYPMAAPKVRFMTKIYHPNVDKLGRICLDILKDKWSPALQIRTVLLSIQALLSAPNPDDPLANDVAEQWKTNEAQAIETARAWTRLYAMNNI
* marks the source's active call; other numbers are inactive results; ? = inconclusive; nt = not tested or not shown. A selection: hits, their analogues and other compounds. The true share with any hit is near 4.3%.

SMILES	RBBP9 inhibitor	PREPL inhibitor	UBC9 SUMO inh	Rin1-Abl PPI inh	ALR inh	UBC13 polyUb
COc1cc(/C=C/c2nc3ccccc3c(=O)n2-c2cccc(O)c2)ccc1O	-19	16	51*	0	3	10
COc1ccccc1OCC(=O)N1CCCC(N2CCN(c3ccc(F)cc3)CC2)C1 (centres undefined)	nt	nt	-13	2	95*	-4
CC(C)CCCn1c(O)c(/C=C2/C=CC=N2)c(=O)[nH]c1=O	-6	4	21	-4	98*	-8
O=C(Cc1ccc(N(CCCl)CCCl)cc1)NC(Cc1ccc(Cl)cc1)C(=O)O (centres undefined)	nt	1	23	0	98*	-6
Cc1oc(-c2cccs2)nc1CSCC(=O)N1CCC2(CC1)OCCO2	-6	-2	13	-2	99*	9
CNS(=O)(=O)c1ccc(-c2ccc(C=C3C(=O)NC(=O)NC3=O)o2)cc1	nt	2	15	0	88*	-48
Cc1cccc(N2C(=O)NC(=O)/C(=C\c3ccc4c(c3)CCCN4Cc3ccccc3)C2=O)c1	-18	34	5	1	1	-28
O=C(CSC1c2ccccc2-c2ccccc21)N/N=C/c1ccccc1O	-4	12	-4	-5	98*	-8
c1cc(OCCN2CC2)ccn1	nt	nt	nt	2	nt	nt
CN1CCN(c2ccc3nccnc3c2)CC1	-5	4	58*	-3	-7	-4
CC(C)CN1Cc2cc(-c3ccccc3)ccc2-n2nncc2C1	nt	nt	nt	3	nt	nt
NS(=O)(=O)c1ccc(-c2ccc(C=C3C(=O)NC(=O)NC3=O)o2)cc1	nt	-1	3	1	98*	-17
COc1ccc(CC2(CCc3ccncc3)C(=O)NC(=O)NC2=O)c(OC)c1	0	8	-3	3	-1	1
C=C1C(=O)OC2CCN3CC=C(COC(=O)C(C)(O)C4(CO4)C1C)C23 (centres undefined)	nt	nt	nt	3	nt	nt
COC(=O)C1=C(c2ccc(C(C)=O)cc2)C[C@@H]2CC[C@H]1N2C(=O)N1CCC(O)CC1	nt	4	nt	-1	5	-5
O=P(CN1CCN(c2ccccc2)CC1)(N1CCCCC1)N1CCCCC1	-12	31	20	-2	99*	3
O=C1Nc2ccccc2C(c2ccccc2)=NC1O (centres undefined)	nt	-3	14	2	1	-1
CC(C)N1CC=C(c2c[nH]c3ccccc23)CC1	0	-28	-18	-3	-18	-21
Cc1ccc(-n2c(=O)[nH]c3ccccc3c2=O)cc1[N+](=O)[O-]	nt	nt	nt	3	nt	nt
C=CCn1c(O)c(C(CC)=NCCc2ccccc2)c(=O)[nH]c1=O	-9	19	2	-1	2	-2
CC1CCCC(C)N1/N=C/c1c[nH]c2ccc(Br)cc12 (centres undefined)	-7	-2	-10	0	99*	26
CN=C(SCc1cc2c(cc1Cl)OCO2)c1c(O)n(C)c(=O)n(C)c1=O	-6	13	27	2	101*	-8
NC(Cc1ccccc1)c1nn[nH]n1 (centres undefined)	nt	nt	nt	2	nt	nt
COc1cccc(-c2nc(CS(=O)CC(=O)N3CCC4(CC3)OCCO4)c(C)o2)c1 (centres undefined)	1	-3	8	-3	nt	-14
Cc1ccccc1-n1c(O)c(C=Nc2ccc(N(C)C)cc2)c(=O)[nH]c1=O	4	12	-14	1	92*	-18
SMILES	RBBP9 inhibitor	PREPL inhibitor	UBC9 SUMO inh	Rin1-Abl PPI inh	ALR inh	UBC13 polyUb
N#C/C(=C(/O)c1ccc(S(=O)(=O)N(CCCl)CCCl)cc1)c1nc2ccccc2[nH]1	-1	-9	53*	-3	nt	4
O=c1[nH]c(=S)[nH]c(O)c1N=Nc1ccc(S(=O)(=O)N2CCOCC2)cc1	-4	19	15	-7	95*	-62
CC1CN=C(Nc2ccc(N(C)C)cc2)S1 (centres undefined)	-3	15	-29	-1	89*	0
N#Cc1cc(F)c(N2CCNCC2)cc1Cl	-2	10	-2	4	93*	2
Cn1c(O)c(C(=O)c2ccccc2Cl)c(=O)n(C)c1=O	-5	4	-2	-2	-12	7
O=c1[nH]c2ccccc2n1C1CCN(C(c2ccccc2)c2nnnn2-c2ccc3c(c2)OCCO3)CC1 (centres undefined)	nt	nt	nt	6	nt	nt
Cc1ccc(Sc2ccc(C=C3C(=O)N(C)C(=O)N(C)C3=O)o2)cc1	-5	-5	24	1	97*	-15
Cc1cc(C)c(N=Cc2c(O)[nH]c(=O)[nH]c2=O)c(C)c1	nt	7	19	0	-6	-2
FC(F)(F)c1ccc2c(c1)N(CCCN1CCN(CCCl)CC1)c1ccccc1S2	9	35	15	0	99*	30
CC(C)Oc1cccc(C(=O)C2CCCN(Cc3ccon3)C2)c1 (centres undefined)	7	13	5	0	4	-22
O=C1NC(=O)N(c2ccccc2)C(=O)/C1=C\c1ccc([N+](=O)[O-])s1	-10	12	55*	nt	-3	-28
CCN1CCN(c2ccc(N)cc2)CC1	1	15	-3	0	94*	2
Cn1cnc([N+](=O)[O-])c1Sc1ccc([N+](=O)[O-])cc1	2	-4	-5	2	97*	-2
CC1C(=O)CC2(C(C)C)CC12 (centres undefined)	nt	nt	nt	-2	nt	nt
c1ccc(CCN2CCC(N3CCN(c4ccccc4)CC3)CC2)cc1	-6	19	-5	0	99*	-8
CC[C@@H]1C=CC=CC[C@H](C)[C@@H](O)[C@@H](C)C(=O)[C@H](C)[C@@H](O)[C@H](C)C(=O)[C@H](C)[C@@H](O)[C@H](C)C=CC(=O)O[C@H]2[C@@H](C)[C@@H](CC1)O[C@@]1(CC[C@@H](C)[C@@H](C[C@H](C)O)O1)[C@@H]2C	nt	7	nt	nt	-11	59*
c1nc2nc3c(c(N4CCNCC4)n2n1)CCCC3	-2	7	6	nt	-3	-5
Cc1cc2c(C(C)C)c(O)c(O)c(C=O)c2c(O)c1-c1c(C)cc2c(C(C)C)c(O)c(O)c(C=O)c2c1O	9	nt	95*	16*	nt	nt
CN1CCC(c2c[nH]c3ccc(O)cc23)CC1	nt	nt	nt	-2	nt	nt
CCOc1ccc(N2C(=O)/C(=C\c3cccs3)C(=O)NC2=S)cc1	-7	-3	15	nt	20	-16
CN[C@H]1C[C@H]2O[C@@](C)([C@H]1OC)n1c3ccccc3c3c4c(c5c6ccccc6n2c5c31)C(=O)NC4	0	76*	10	nt	nt	26
N#Cc1c(/N=C/C2C(=O)NC(=S)NC2=O)sc2c1CCCC2	-3	-8	13	2	93*	-3
O=C1NC(=O)C(Nc2ccccc2)C(=O)N1	nt	nt	nt	8	nt	nt
CCOC(=O)CNC(=O)N1Cc2cc(N3CCOCC3)ccc2-n2nncc2C1	nt	nt	nt	5	nt	nt
